Experimental data from ChEMBL document CHEMBL1125720, “Long-acting dihydropyridine calcium antagonists. 6. Structure-activity relationships around 4-(2,3-dichlorophenyl)-3-(ethoxycarbonyl)-2-[(2-hydroxyethoxy)methyl]-5 -(methoxycarbonyl)-6-methyl-1,4-dihydropyridine” (J Med Chem, 1991).

Legend:
[1] = organism: Rattus norvegicus; test: Evaluated for the negative logarithm of the molar concentration required to block [Ca2+] induced contraction of K+ depolarized rat aorta by 50%.; type: functional
Summary of the method: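 Rat aorta depolarized with potassium, then contracted by adding calcium. Read-out is the molar concentration that inhibits the calcium-induced contraction by 50%, reported as pIC50.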

[2] = organism: Cavia porcellus; test: Evaluated for the negative ionotropy logarithm of the molar concentration required to depress contraction in the Langendorff-perfused guinea pig heart by 25%; type: functional
Summary of the method: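 Negative inotropy measured in vitro in a Langendorff-perfused guinea pig heart. Read-out is the molar concentration that depresses contraction by 25%, reported as pIC25.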

[3] = Selectivity index calculated as the ratio of Calcium pIC50 to that of negative inotropy IC25; type: functional
[4] = Compound was evaluated for the plasma clearance to investigate its pharmacokinetic profile in dogs after intravenous administration.; type: ADME, organism-based, Canis lupus familiaris; conditions: dog
[5] = Compound was evaluated for the volume of distribution to investigate its pharmacokinetic profile in dogs after intravenous administration.; type: ADME, organism-based, Canis lupus familiaris; conditions: dog, in vivo, read-out: Volume of distribution
[6] = Compound was evaluated for the plasma half-life to investigate its pharmacokinetic profile in dogs after intravenous administration.; type: ADME, organism-based, Canis lupus familiaris; conditions: dog

Row | SMILES | IC50 [1] [nM] | pIC25 [2] | Selectivity index [3] | clearance [4] [mL/min/kg] | Vd [5] [L/kg] | half-life [6] [h]
1 | CCO/C(O)=C1\C(COCC(C)(O)CO)=NC(C)=C(C(=O)OC)C1c1cccc(Cl)c1Cl (configuration not stated) | 25.1 | 7 | 4 | – | – | –
2 | CCO/C(O)=C1\C(COCC(C)(O)CNc2ncccn2)=NC(C)=C(C(=O)OC)C1c1cccc(Cl)c1Cl (configuration not stated) | 39.8 | 7.1 | 2 | – | – | –
3 | CCO/C(O)=C1\C(COCC(C)(C)O)=NC(C)=C(C(=O)OC)C1c1cccc(Cl)c1Cl (configuration not stated) | 6.31 | 7.2 | 10 | – | – | –
4 | CCO/C(O)=C1\C(COCC(C)(O)CSc2ncccn2)=NC(C)=C(C(=O)OC)C1c1cccc(Cl)c1Cl (configuration not stated) | 25.1 | 7.4 | 1.6 | – | – | –
5 | CCO/C(O)=C1\C(COCCOC)=NC(C)=C(C(=O)OC)C1c1cccc(Cl)c1Cl (configuration not stated) | 31.6 | 6 | 30 | – | – | –
6 | CCO/C(O)=C1\C(COCC(C)(O)Cn2ccnc2)=NC(C)=C(C(=O)OC)C1c1cccc(Cl)c1Cl (configuration not stated) | 39.8 | 7.2 | 1.6 | – | – | –
7 | CCCOCC1=C(C(=O)OCC)C(c2cccc(Cl)c2Cl)/C(=C(\O)OC)C(C)=N1 (configuration not stated) | 31.6 | 6.2 | 20 | – | – | –
8 | CCO/C(O)=C1\C(COCC(C)(O)CN)=NC(C)=C(C(=O)OC)C1c1cccc(Cl)c1Cl (configuration not stated) | 158 | 6.5 | 2 | – | – | –
9 | CCO/C(O)=C1\C(COCC(C)(O)Cn2cncn2)=NC(C)=C(C(=O)OC)C1c1cccc(Cl)c1Cl (configuration not stated) | 20 | 7.2 | 3 | – | – | –
10 | CCO/C(O)=C1\C(COCCO)=NC(C)=C(C(=O)OC)C1c1cccc(Cl)c1Cl (configuration not stated) | 3.98 | 7.4 | 10 | 9.6 | 6 | 7.3
11 | CCO/C(O)=C1\C(COCC(C)(O)c2ccco2)=NC(C)=C(C(=O)OC)C1c1cccc(Cl)c1Cl (configuration not stated) | 15.8 | 6.6 | 16 | – | – | –
12 | CCO/C(O)=C1\C(COCC(O)CO)=NC(C)=C(C(=O)OC)C1c1cccc(Cl)c1Cl (configuration not stated) | 15.8 | 6.9 | 8 | – | – | –
13 | COC(=O)C1=C(C)NC(C)=C(C(=O)OC)C1c1ccccc1[N+](=O)[O-] [NIFEDIPINE] | – | 7.5 | 8 | – | – | –
14 | CCO/C(O)=C1\C(COCC(C)O)=NC(C)=C(C(=O)OC)C1c1cccc(Cl)c1Cl (configuration not stated) | 15.8 | 7.3 | 3 | – | – | –
15 | CCO/C(O)=C1\C(COCC(C)(O)Cc2ccccn2)=NC(C)=C(C(=O)OC)C1c1cccc(Cl)c1Cl (configuration not stated) | 63.1 | 7.5 | 2 | – | – | –
